Test results: paper PMC12570389 (RSC Advances, 2025)
Entries after “also recorded” stand apart in the source; their conditions may differ.

Key:
[1] = system: CCR2; conditions: Table S5C training set of 3D-QSAR; ref BindingDB; cited from earlier work
[2] = system: Human diploid fibroblasts (MRC-5); test: CCK8 viability assay in TGF-β-induced pulmonary fibrosis cell model; assay type: cell-based
Method in brief: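 MRC-5 fibroblasts were seeded at 2000 cells/well and given TGF-β (10 ng mL−1) for 48 h to build the fibrosis model. Test compound was dissolved in DMSO, diluted in DMEM and applied at 0, 1, 1.25, 2.5, 5, 10, 25, 50 and 100 μmol for 48 h, with a reference antifibrotic as positive control. CCK8 (10% volume) was added, plates incubated 3 h in the dark, and A450 read.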

[3] = system: MRC-5 cells; test: Hydroxyproline content in TGF-β-stimulated MRC-5 cells; assay type: cell-based, human; conditions: 17 (50 μM), 67 (100 μM), nintedanib (10 μM), 48 hours, vs TGF-β model
Method in brief: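 TGF-β (10 ng mL−1, 48 h) stimulated MRC-5 fibrosis model cells were then exposed to test compound at a single concentration (50 or 100 μM), or to a reference antifibrotic at 10 μM, for 48 h. Hydroxyproline content was compared with the TGF-β-stimulated model.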

[4] = system: COL1A1; test: RT-qPCR of COL1A1 mRNA in TGF-β-stimulated MRC-5 cells; assay type: cell-based, human; conditions: 17 (50 μM), 67 (100 μM), nintedanib (10 μM), 48 hours, vs TGF-β model

| Structure (SMILES) | IC50 [1] [nM] | proliferation / 48-hour cell inhibition rate (CCK8) ([2]; TGF-β (10 ng mL^−1) induced MRC-5, 48-hour drug treatment, 0-100 μmol) | cytotoxic effect on the pulmonary fibrosis cell model, comparison ([2]; TGF-β induced MRC-5, 48 h, CCK8) | hydroxyproline [3] | expression of COL1A1 [4] |
| --- | --- | --- | --- | --- | --- |
| Cc1ccc(-c2ccc3c(c2)C=C(C(=O)Nc2ccc(C[N+](C)(C)C4CCOCC4)cc2)CCC3)cc1 [BDBM50088301] | 0.03 | – | – | – | – |
| COC(=O)c1ccc2c(c1)NC(=O)/C2=C(\Nc1ccc(N(C)C(=O)CN2CCN(C)CC2)cc1)c1ccccc1 [nintedanib] | – | effectively suppressed the proliferation; also recorded: concentration-dependent increase in their inhibitory effects | even stronger cytotoxic effect than compound 17 | significantly decreased | significantly decreased |
